In data set [1] the test system is Escherichia coli. The experiment in a line: Antibacterial activity against Escherichia coli TEM. It is filed as functional.
In another data set the test system is Streptococcus pyogenes. The experiment in a line: Antibacterial activity against Streptococcus pyogenes. It is filed as functional.
Data set [2] concerns Klebsiella pneumoniae. The experiment in a line: Antibacterial activity against Klebsiella pneumoniae X26. It is filed as functional.
Data set [3] has as its system Mus musculus. The experiment in a line: In vivo efficacy against Escherichia coli infected mice treated at 1 hr and 5 hr post infection. It is filed as functional. In short, it runs like this:
(§1)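 Mice given lethal experimental infections, with treatment at 1 and 5 h postinfection; ED50 expressed as mg/kg × 2.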

Data set [4] deals with Mus musculus. The experiment in a line: In vivo efficacy against Staphylococcus aureus infected mice treated at 1 hr and 5 hr post infection. The class given is functional. In short, it runs like this:
as §1

In data set [5] the test system is Staphylococcus aureus. The data set can be described thus: Antibacterial activity against penicillin G susceptible Staphylococcus aureus. The class given is functional.
The subject of data set [6] is Pseudomonas aeruginosa. The experiment in a line: Antibacterial activity against Pseudomonas aeruginosa PS18. It is filed as functional.
Data set [7] deals with Escherichia coli. The data set can be described thus: Antibacterial activity against Escherichia coli EC14. The class given is functional.
Data set [8] relates to Mus musculus. The data set can be described thus: In vivo efficacy against Pseudomonas aeruginosa infected mice treated at 1 hr and 5 hr post infection. The class given is functional. In short, it runs like this: as §1
The test system of data set [9] is Enterobacter cloacae. The experiment in a line: Antibacterial activity against Enterobacter cloacae EB5. The class given is functional.
The next data set has as its system Streptococcus pneumoniae. The experiment in a line: Antibacterial activity against Streptococcus pneumoniae. The class given is functional.
Data set [10] has as its system Pseudomonas aeruginosa. The experiment in a line: Antibacterial activity against Pseudomonas aeruginosa X528. The class given is functional.
The subject of data set [11] is Enterobacter cloacae. The data set can be described thus: Antibacterial activity against Enterobacter cloacae 265A. The class given is functional.
A further data set has as its system Serratia marcescens. The data set can be described thus: Antibacterial activity against Serratia marcescens SE3. It is filed as functional.
The subject of data set [12] is Staphylococcus aureus. The experiment in a line: Antibacterial activity against penicillin G resistance Staphylococcus aureus. It is filed as functional.
The nature of data set [13]: Terminal half life in Rhesus monkeys at the dose of 30 mg/kg. It is filed as ADME, organism-based, Macaca mulatta. The arrangement: dose 30 mg/kg. The note with it: rhesus monkey, in vivo. In short, it runs like this: (§2)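 Male rhesus monkeys dosed intravenously at 30 mg/kg. Plasma sampled from 0.08–0.1 h up to 6–8 h; urine collected over 0–6/8 and 6/8–24 h. Samples measured by microbiological assay.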

The nature of data set [14]: Terminal half life in dogs at the dose of 20 mg/kg. The class given is ADME, organism-based, Canis lupus familiaris. Also noted: dose 20 mg/kg. The note with it: dog, in vivo. The essentials:
(§3)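 Overnight-fasted female mongrel dogs with a Foley bladder catheter; bolus into the cephalic vein. Plasma and urine collected before dosing and over 24 h after. Antibacterial activity measured by microbiological assay.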

Data set [15] can be described thus: Terminal half life in dogs at the dose of 10 mg/kg. It is filed as ADME, organism-based, Canis lupus familiaris. Also noted: dose 10 mg/kg. The note with it: dog, in vivo. In short, it runs like this: as §3
Data set [16] deals with Klebsiella pneumoniae. The experiment in a line: microbe, parasite or virus in culture. It is filed as functional. The note with it: Klebsiella pneumoniae; read-out: MIC.
The test system of the next data set is Monkey. The data set can be described thus: Percent of dose in Rhesus monkeys urine at the dose of 30 mg/kg. The class given is functional, Cercopithecidae. The essentials:
as §2

The test system of a further data set is Enterococcus faecium. The experiment in a line: Antibacterial activity against Enterococcus faecium. It is filed as functional. The note with it: Enterococcus faecium; read-out: MIC.
A further data set is filed under the species Cavia porcellus. The experiment in a line: In vitro relative anticholinergic potential in isolated guinea pig trachea. The class given is functional. In short, it runs like this:
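Guinea pig trachea in Krebs' solution at 37.5 °C, 95% O2/5% CO2, pH 7.4, 2 g resting tension. Cumulative carbachol log dose-response curve (3-fold steps) run before and 30 min after adding antagonist at 1 mM. […] Tukey test on log2 dose ratios.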

Where [17] appears, read: Staphylococcus aureus, read-out: MIC.
Where [18] appears, read: Pseudomonas aeruginosa, read-out: MIC.
[19] abbreviates: Enterobacter cloacae, read-out: MIC.

Here are results for two compounds from ChEMBL document CHEMBL1124865, “Synthesis and biological evaluation of a series of parenteral 3'-quaternary ammonium cephalosporins” (J Med Chem, 1990).

≈ marks a conversion by molar mass, not a printed value.

As a reminder, the ED50 is the dose that gives a 50% effect, or the effect in half of the subjects. On to `CO/N=C(\C(=O)N[C@@H]1C(=O)N2C(C(=O)[O-])=C(C[n+]3cccc(CC(=O)O)c3)CS[C@H]12)c1csc(N)n1` (stereo in doubt; 6), for which the MIC is 0.03 µg/mL (≈ 0.0563 µM) against Escherichia coli [1]; 0.015 µg/mL (≈ 0.0282 µM) with Streptococcus pyogenes; 0.015 µg/mL (≈ 0.0282 µM) against Klebsiella pneumoniae [2]; 4 µg/mL (≈ 7.51 µM) in the data set on Staphylococcus aureus [5]; 32 µg/mL (≈ 60.1 µM) in the data set on Pseudomonas aeruginosa [6]; 0.015 µg/mL (≈ 0.0282 µM) in the data set with Escherichia coli [7]. Moreover, the MIC was 0.5 µg/mL (≈ 0.939 µM) with Enterobacter cloacae [9]; 0.015 µg/mL (≈ 0.0282 µM) in the data set with Streptococcus pneumoniae; 8 µg/mL (≈ 15 µM) against Pseudomonas aeruginosa [10]; above 128 µg/mL in the data set with Enterobacter cloacae [11]; 0.25 µg/mL (≈ 0.469 µM) in the data set with Serratia marcescens; 4 µg/mL (≈ 7.51 µM) against Staphylococcus aureus [12]. The figures for the ED50 in the data set with Mus musculus [3], in the data set on Mus musculus [4] and with Mus musculus [8] were 0.13 mg/kg, 7.8 mg/kg and above 50 mg/kg, respectively.

As a reminder, the half-life is how long it takes for the measured level to halve. For the compound `CO/N=C(\C(=O)N[C@@H]1C(=O)N2C(C(=O)[O-])=C(C[n+]3ccc4ncn(C)c4c3)CS[C@H]12)c1csc(N)n1`, the half-life amounted to 1.08 h in data set [13], 1.17 h in data set [14] and 1.27 h in data set [15]. Further, the MIC came to 8 µg/mL (≈ 15.1 µM) in the data set on Klebsiella pneumoniae [16]; 0.008 µg/mL (≈ 0.0151 µM) with Streptococcus pyogenes (Streptococcus pyogenes, read-out: MIC); 128 µg/mL (≈ 242 µM) with Enterococcus faecium; 2 µg/mL (≈ 3.78 µM) with Staphylococcus aureus [5] (setting [17]); 8 µg/mL (≈ 15.1 µM) in the data set with Pseudomonas aeruginosa [6] (setting [18]); 0.125 µg/mL (≈ 0.236 µM) in the data set with Enterobacter cloacae [9] (setting [19]). The MIC with Pseudomonas aeruginosa [10] (setting [18]) was found to be 2 µg/mL (≈ 3.78 µM); with Enterobacter cloacae [11] (setting [19]) it was 8 µg/mL (≈ 15.1 µM); in the data set with Serratia marcescens (Serratia marcescens, read-out: MIC) it was 0.125 µg/mL (≈ 0.236 µM); with Staphylococcus aureus [12] (setting [17]), 2 µg/mL (≈ 3.78 µM). In the data set on Monkey, this compound had a Dose of 52%. This compound also came in with an RAP in the data set listed under Cavia porcellus of 1.
